Twelve compounds from ChEMBL document CHEMBL1799936, “Azaphilones from the endophyte Chaetomium globosum” (2011) can be followed below.

Values after ≈ are worked out from the molar mass of the structure shown. Active and inactive are the calls of the source. The rule behind the calls is not given here.

The subject of one test is Enterococcus faecalis. Kind of test: Antibiotic activity against cytolysin-positive Enterococcus faecalis MMH594 infected in intestine of Caenorhabditis elegans glp-4(bn2ts);sek-1(km4) mutant infection model assessed as nematode survival at 50 to 100 ug/mL after 168 hrs by liquid infection assay. It counts as functional, organism-based. The essentials: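 C. elegans glp-4(bn2ts);sek-1(km4) synchronized L4 to young adult worms, fed E. coli OP50, infected on E. faecalis MMH594 lawn, then moved to liquid medium (19% BHI, 80% M9, 80 μg mL-1 kanamycin, 1% DMSO) with compound at 100 and 50 μg mL-1 final. Survival scored at 3, 48, 120, 168 h. Ampicillin positive control.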

Another test relates to Globisporangium ultimum. In words: Antimicrobial activity against Pythium ultimum mycelia assessed as growth inhibition. The class given is functional.
The subject of another test is Pyricularia grisea. Kind of test: Antimicrobial activity against Magnaporthe grisea mycelia assessed as growth inhibition. It counts as functional.

On to `C[C@H](O)[C@H](C)C(=O)[C@@H]1C(=O)O[C@]2(C)C(=O)C(Cl)=C3C=C(/C=C/[C@@H](C)[C@@H](C)O)OC=C3[C@H]12`, for which the outcome in the test with Enterococcus faecalis was inactive. Turning to `CC[C@H](C)/C=C/C1=CC2=C(Cl)C(=O)[C@@]3(C)OC(=O)C(C(=O)[C@@H](C)[C@@H](C)O)=C3C2=CO1` [CHAETOVIRIDIN A], the results for the minimal inhibitory concentration (MIC) in the test on Globisporangium ultimum and in the test with Pyricularia grisea were 33.3 µg/mL (≈ 76.9 µM) and 1.23 µg/mL (≈ 2.84 µM), respectively. Further, in the test on Enterococcus faecalis, the result was inactive.

With `CC[C@H](C)/C=C/C1=CC2=C(Cl)C(=O)[C@@]3(C)OC(=O)[C@@H](C(=O)[C@@H](C)[C@H](C)O)[C@H]3C2=CO1`, the result in the test on Enterococcus faecalis was inactive.

Consider `CC(O)C(C)C1(O)O[C@]2(C)C(=O)C(Cl)=C3C=C(/C=C/[C@@H](C)[C@@H](C)O)OC=C3[C@@H]2[C@@H]1C(=O)O` (stereo partly specified), for which the outcome with Enterococcus faecalis was inactive. Still for that read-out and setting: the entry for `CC[C@H](C)/C=C/C1=CC2=C(Cl)C(=O)[C@@]3(C)OC(=O)C(C(=O)[C@@H](C)[C@H](C)O)=C3C2=CO1` is “inactive”.

For the compound `CC[C@H](C)/C=C/C1=CC2=C(Cl)C(=O)[C@@]3(C)OC(O)(C(C)C(C)O)[C@@H](C(=O)O)[C@H]3C2=CO1` (stereo partly specified) [CHAETOVIRIDIN B], the figures for the MIC in the test with Globisporangium ultimum and in the test with Pyricularia grisea were 33.3 µg/mL (≈ 73.5 µM) and 1.23 µg/mL (≈ 2.72 µM), respectively. In the test with Enterococcus faecalis, the outcome was inactive. For `CC[C@H](C)/C=C/C1=CC2=C(Cl)C(=O)[C@@]3(C)OC(=O)C(C(=O)[C@H](C)CC)=C3C2=CO1`, the outcome in the test on Enterococcus faecalis was inactive.

In the case of `C/C=C(\C)C(=O)C1=C2C3=COC(/C=C/[C@@H](C)CC)=CC3=C(Cl)C(=O)[C@@]2(C)OC1=O`, the result in the test on Enterococcus faecalis was inactive. The same measure, in the same setting: the entry for `C/C=C(\C)C(=O)[C@@H]1C(=O)O[C@]2(C)C(=O)C(Cl)=C3C=C(/C=C/[C@@H](C)CC)OC=C3[C@H]12` is “inactive”; for `CC[C@H](C)/C=C/C1=CC2=C(Cl)C(=O)[C@@]3(C)OC(=O)C4=C(C(C)C(C)O)OC(O1)C2(O)C43O` (stereo partly specified) it is “inactive”; for `CC[C@H](C)/C=C/C1=CC2=CC(=O)[C@@]3(C)OC(=O)C(C(=O)[C@@H](C)[C@@H](C)O)=C3C2=CO1` it is “inactive”. Still for that read-out and setting: the entry for `CC[C@H](C)/C=C/C1=CC2=C(Cl)C(=O)[C@@]3(C)OC(=O)C(C(=O)[C@H](C)[C@@H](C)O)=C3C2=CO1` is “inactive”.
